Assay outcomes deposited in PubChem BioAssay by Johns Hopkins Ion Channel Center.
MrgX1 agonist – activates human MrgX1 receptor signaling; MrgX1-HEK293 cells, Fluo-4 calcium fluorescence, agonist mode; hits give high values; B-score at 10 µM; actives 0.44% (n = 310,000); AID 588627;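 active = calcium response B-score plate-corrected fluorescence ratio at least 3 library SD, with starting fluorescence B-score inside 5 SD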
Target sequence (Q96LB2 whole entry, looked up): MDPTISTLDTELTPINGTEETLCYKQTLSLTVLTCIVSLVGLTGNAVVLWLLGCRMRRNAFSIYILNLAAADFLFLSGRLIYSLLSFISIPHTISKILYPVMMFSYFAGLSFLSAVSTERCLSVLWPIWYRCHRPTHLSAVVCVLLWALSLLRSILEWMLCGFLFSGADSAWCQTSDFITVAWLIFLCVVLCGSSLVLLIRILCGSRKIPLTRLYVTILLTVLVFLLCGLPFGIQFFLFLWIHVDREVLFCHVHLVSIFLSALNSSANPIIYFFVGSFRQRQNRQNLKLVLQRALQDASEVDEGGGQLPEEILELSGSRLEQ
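Test system: Stable human MrgX1 HEK293 cell line | Schedule: Overnight plating before 1 h dye loading | Read-out basis: Baseline-normalised fluorescence change ratio, B-scored | Detection: Kinetic calcium dye fluorescence, Fluo-4 NW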
RGS4 inh – inhibitors of human RGS4; B-score at 10 µM; actives 0.45% (n = 310,000); HEK293 M3R/RGS4 inducible, Fluo-4 calcium flux; hits give high values; triggered by carbachol at its EC20; AID 463165; P49798;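 active = B-score, a plate-corrected calcium signal, over three deviations above library mean, with baseline fluorescence within five deviations of library mean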;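 also: RGS4 expression induced by doxycycline in cells with stable M3 receptor; B-score is computed from the integrated fluorescence ratio over baseline after carbachol; higher B-score means a larger calcium signal and so more RGS4 inhibition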
Target sequence (P49798 whole entry, looked up): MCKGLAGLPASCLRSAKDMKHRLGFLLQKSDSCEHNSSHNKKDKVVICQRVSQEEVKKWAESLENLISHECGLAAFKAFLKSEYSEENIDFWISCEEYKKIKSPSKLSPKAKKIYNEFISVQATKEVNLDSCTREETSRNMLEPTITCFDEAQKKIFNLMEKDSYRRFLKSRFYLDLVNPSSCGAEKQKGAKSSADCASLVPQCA
MrgX1 PAM – human MrgX1 positive allosteric modulation, primary screen. MrgX1-HEK293, Fluo-4 calcium flux, FDSS; hits give high values. B-score at 10 µM. actives 0.63% (n = 310,000). AID 588675;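 active = plate-corrected calcium response at least 3 library SD above typical, normal starting fluorescence, not activating the receptor alone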;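 also: compound read alongside a low EC10 to EC30 dose of BAM8-22 agonist; peak minus trough fluorescence over baseline measured at the second addition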
RGS4 pot – RGS4 potentiation or activation; actives 0.92% (n = 310,000); B-score at 10 µM; AID 463111; HEK293 M3R/inducible RGS4, carbachol calcium flux Fluo4; hits give low values;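 active = B-score of the integrated calcium signal more than 4 SD below the library mean, with starting fluorescence not abnormally high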;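 also: negative B-score means reduced calcium response which marks RGS4 activation or potentiation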
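Test system: HEK293 cells with stable M3R and inducible RGS4; also added: carbachol at ECmax as muscarinic agonist stimulus; schedule: dye loading 30 min 37 °C, buffer rest 30 min RT; technique: kinetic calcium fluorescence imaging with Fluo4-AM dye, 2 µM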
MrgX1 antag – human MrgX1 receptor antagonism, primary screen. Q96LB2. MRGX1-HEK293 calcium flux, Fluo-4, BAM8-22 antagonism; hits give low values. B-score at 10 µM. actives 1.3% (n = 310,000). AID 588676;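 active = calcium-response B-score plate-corrected more than 3 library SD below zero, starting fluorescence within 5 deviations, no agonist response on first addition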;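 also: peak minus trough fluorescence over baseline after final BAM8-22 challenge near maximal dose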
RGS4 block valid – validation of RGS4 inhibitors. shares compounds with RGS4 inh. HEK293 M3R/RGS4, carbachol calcium Fluo-4 fluorescence; carbachol added at its EC20; 0 = buffer wells, 100 = carbachol control. calcium response, % at 10 µM. actives 65% (n = 1,700);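 active = duplicate-averaged calcium response above the buffer-only control mean plus 5 SD of those controls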;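 also: integrated fluorescence ratio F max minus min over baseline F0; higher response in RGS4-induced cells means RGS4 inhibition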
RGS4 uninduced – counter-screen for RGS4 inhibitors: effect in non-induced cells; activity (percent), % at 10 µM; actives 20% (n = 1,900); shares compounds with RGS4 inh; HEK293 M3R non-induced, carbachol calcium Fluo-4; submaximal (EC20) carbachol stimulus; buffer wells 0%, carbachol control wells 100%; call rule not given here;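 also: RGS4 induction absent so cells express M3R without RGS4; higher means more calcium signal and flags a non-specific hit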
RGS4 inh ctr2 – second RGS4 inhibitor counter-screen in uninduced cells lacking carbachol; shares compounds with RGS4 inh; HEK293 M3R/RGS4 non-induced, Fluo-4 calcium, no carbachol; normalised: buffer wells 0%, carbachol wells 100%; calcium response (agonist-mode artifact), % at 10 µM; actives 22% (n = 1,900); AID 493001;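 active = duplicate-averaged calcium rise in uninduced cells above buffer wells' mean plus 5 SD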
Numbers stand for hits; 0 = inactive; - = no result given. Compounds with a hit are over-represented: about 3.5% of the library has one in this group of screens.

SMILES	MrgX1 agonist	RGS4 inh	MrgX1 PAM	RGS4 pot	MrgX1 antag	RGS4 block valid	RGS4 uninduced	RGS4 inh ctr2
N#C/C(=C\c1ccc([N+](=O)[O-])cc1)c1nc(C2CC2)cs1	0	13	0	0	0	0	0	56%
N#C/C(=C\c1ccc(OC(F)F)cc1)C(=O)N1CCCCC1	0	5.8	0	0	0	16%	0	0
Cc1ccc(-c2cc(-c3ccc(Cl)cc3)c(C#N)c(N)n2)o1	0	6.29	0	0	0	5.0%	0	12.5%
COC(=O)C(Cc1ccc(O)cc1)NC(=O)NC12CC3CC(CC(C3)C1)C2 (stereo not given)	0	0	0	0	0	-	-	-
Cc1cccc(C(=O)NNC2=C(C(=O)C(F)(F)F)CCC2)c1O	0	0	0	0	0	-	-	-
CCOC(=O)c1c(NC(=O)CC2SC(N)=NC2=O)sc2c1CCCC2 (stereo not given)	0	0	0	0	0	-	-	-
CCCCNC(=S)N(CCO)Cc1cc2cc3c(cc2[nH]c1=O)OCCO3	0	0	0	0	0	0	0	0
COc1ccc(/C=C/C(=O)NCC(=O)N=Nc2c(O)[nH]c3ccc([N+](=O)[O-])cc23)cc1	0	0	0	0	0	-	-	-
CCOc1cc(CNc2ccc(N3CCCC3)cc2)cc(Cl)c1OC	0	5.13	0	0	0	14.0%	0	0
Cc1ccc(-c2cc(-c3ccccc3[N+](=O)[O-])[nH]n2)c(O)c1	0	0	0	0	0	-	0	0
COc1ccccc1N/C(N)=N/c1nc(C)cc(C)n1	0	0	0	0	0	-	-	-
Cc1cc(Nc2cccc(Cl)c2Cl)n2ncnc2n1	0	0	0	0	0	-	-	-
Oc1ccc(-c2nc(-c3ccc(O)c(O)c3)cs2)cc1	0	0	0	0	0	0	0	0
CC(CC(=O)Nc1nc2ccccc2[nH]1)n1ccnc1 (stereo not given)	0	0	0	0	0	-	-	-
COc1ccc(C2=NN(CN3C(=O)C(=O)c4ccccc43)C(c3ccc(C)cc3)C2)cc1 (stereo not given)	0	6.7	0	0	0	18%	0	0
Cc1nnc(Sc2cc(NCCCO)c([N+](=O)[O-])c3nonc23)s1	-	10.3	-	0	-	21.0%	0	0
CC(=O)Nc1cccc(CNCc2cccc(NC(C)=O)c2)c1	0	0	0	0	0	-	-	-
Cc1ccc2nc(C(=O)N3CCc4c([nH]c5ccccc45)C3c3ccccn3)cn2c1 (stereo not given)	0	0	0	0	0	-	-	-
CC(C)C(NC(=O)c1ccc(Cl)cc1)C(=O)NC1=NCCS1 (stereo not given)	0	0	0	0	0	-	-	-
O=C(Nc1ccc2c(c1)OCO2)c1cnn2c(C(F)(F)F)cc(-c3ccco3)nc12	0	-	0	-	0	-	-	-
CSc1nc2ccc(S(=O)(=O)N(C)C)cc2s1	0	0	0	0	0	-	-	-
CCc1ccc2c(Cl)c(C(=O)N/N=C/c3c[nH]c4ccccc34)sc2c1	0	4.8	0	0	0	18%	40%	8.5%
CC1CCN(S(=O)(=O)CCNC(=O)c2ccc3c(c2)OCO3)CC1	0	0	0	0	0	-	-	-
Cc1ccc(-n2[nH]c(C)c(C=Nc3ccc(S(=O)(=O)Nc4nccs4)cc3)c2=O)cc1C	0	0	0	0	0	-	0	0
CCOc1cc(CN2CCCCC2)ccc1OC	0	0	0	0	0	-	-	-
SMILES	MrgX1 agonist	RGS4 inh	MrgX1 PAM	RGS4 pot	MrgX1 antag	RGS4 block valid	RGS4 uninduced	RGS4 inh ctr2
O=C(/C=C/c1cccnc1)c1cccc(O)c1	0	12	0	0	0	37%	0	0
CCOC(=O)C1(CCCc2ccccc2)CCN(C(=O)C(C)n2cncn2)CC1 (stereo not given)	0	0	0	0	0	-	-	-
COc1cc(C(C(=O)NC2CCCCC2)N(C(=O)Cc2c[nH]c3ccccc23)c2ccccc2C)cc(OC)c1OC (stereo not given)	0	4.86	0	0	0	7.5%	0	0
O=C(CCl)Nc1nc(-c2ccco2)c(-c2ccco2)s1	0	5.8	0	0	0	0	0	0
Cc1ccc(-c2cn(-c3ccccc3)c3[n+]2CCCS3)cc1	0	0	0	0	0	-	-	-
Cc1ccc(Nc2nc(N)c3ccccc3n2)cc1Cl	0	7.35	0	0	0	9.5%	0	0
Cc1cc(O)ccc1N=Cc1c(C(F)(F)F)[nH][nH]c1=O	0	6.8	0	0	0	18%	0	21%
CCCC(=O)OCCNc1cc(Sc2nc3ccccc3[nH]2)c2nonc2c1[N+](=O)[O-]	0	0	0	0	0	-	0	14%
COC(=O)c1ccc(COc2ccccc2/C=C(\C#N)C(=O)Nc2c(C)cccc2C)cc1	0	5.6	0	0	0	8.0%	0	0
COc1ccc(-c2cn(CCN)c(-c3ccncc3)n2)cc1	0	-	0	-	0	-	-	-
Cc1ccc(Cl)c(OCC(=O)Nc2cccnc2)c1	0	0	0	0	0	-	-	-
COc1ccc(NC(=O)c2c(NC(=O)CCC(=O)O)sc3c2CCCCC3)cc1	0	0	0	0	0	0	0	0
COc1ccc(CCN2Cc3c(N)cccc3C2=O)cc1OC	0	0	0	0	0	-	-	-
CC(C)CCc1noc(CN(C)CCC2CCOCC2)n1	0	0	0	0	0	-	-	-
Cc1ccc(-c2nc(NCc3cccnc3)c3ccccc3n2)cc1	0	0	0	0	0	0	0	0
Nn1c(Nc2ccccc2)nc2sc3c(c2c1=O)CCCC3	0	0	0	0	0	0	0	0
O=C(Nc1ccccc1Cl)C1C2CCC3C(CCC21)C3(Cl)Cl (stereo not given)	0	0	0	0	0	-	-	-
C=CCSc1nc2ccccc2n1C(=O)/C=C/c1ccc(OC)c(OC)c1	0	0	0	0	0	-	0	12%
NC(=O)CC(NC(=O)Cc1ccc(Cl)cc1)c1ccc(NC2CCCCCCC2)c([N+](=O)[O-])c1 (stereo not given)	0	4.7	0	0	0	11%	0	0
Cc1ccc(C(=O)CC(SCC(=O)O)c2ccc([N+](=O)[O-])cc2)cc1 (stereo not given)	0	6.29	0	0	0	11.0%	36.0%	0
O=[N+]([O-])c1c(NCCCO)cc(Sc2nc3ccccc3s2)c2nonc12	0	4.66	0	0	0	9.5%	0	150.5%
COC(=O)c1cc(=O)n2c(-c3ccccc3)csc2n1	0	0	0	0	0	-	-	-
Cc1cc(C(=O)CN2C(=O)NC(c3ccccc3)(c3ccccc3)C2=O)c(C)n1Cc1ccco1	0	7.5	0	0	0	17.0%	0	0
Nc1ccc(C23CC4CC(CC(C4)C2)C3)cc1	0	7.94	0	0	0	13.0%	0	0
CCCc1nnc2n1N=C(c1ccc(OC)c(OC)c1)CS2	0	7.4	0	0	0	12%	28%	0
COC(=O)c1cn(CCOc2ccccc2)c2ccccc12	0	0	0	0	0	-	-	-
